# Results taken from ChEMBL document CHEMBL5696442, “Discovery of type II inhibitors of TGFβ-activated kinase 1 (TAK1) and mitogen-activated protein kinase kinase kinase kinase 2 (MAP4K2)” (J Med Chem, 2015).
# The source made the active and inactive calls. The calls are words filed in the database; no cut-off is given here.
# Experiments:
# [1] = target: Activin receptor type-2A (Homo sapiens) (UniProt P27037); assay: Inhibition of ACVR2A (unknown origin) at 10 uM by Ambit Kinomescan binding assay
# [2] = target: LIM domain kinase 1 (Homo sapiens) (UniProt P53667); assay: Inhibition of LIMK1 (unknown origin) at 10 uM by Ambit Kinomescan binding assay
# [3] = target: T1, Dual specificity mitogen-activated protein kinase kinase 6 (Homo sapiens) (UniProt P52564); assay: Inhibition of MAP2K6 Lys2 labeling site in human A-375 cells at 0.05 uM by KiNativ Profiling analysis relative to control; type: cell-based
# T1 sequence (whole entry): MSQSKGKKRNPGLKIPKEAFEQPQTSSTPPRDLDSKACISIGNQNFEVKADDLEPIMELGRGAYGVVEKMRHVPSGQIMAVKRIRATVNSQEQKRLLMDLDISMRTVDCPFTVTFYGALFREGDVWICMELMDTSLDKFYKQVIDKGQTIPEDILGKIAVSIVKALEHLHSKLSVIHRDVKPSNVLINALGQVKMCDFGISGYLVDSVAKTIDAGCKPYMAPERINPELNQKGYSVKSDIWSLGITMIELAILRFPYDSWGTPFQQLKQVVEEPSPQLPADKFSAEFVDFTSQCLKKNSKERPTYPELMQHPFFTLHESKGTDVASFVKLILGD
# [4] = target: Peripheral plasma membrane protein CASK (Homo sapiens) (UniProt O14936); assay: Inhibition of CASK Lys1 labeling site in human A-375 cells at 0.5 uM by KiNativ Profiling analysis relative to control
# [5] = target: Angiopoietin-1 receptor (Homo sapiens) (UniProt Q02763); assay: Inhibition of TIE2 (unknown origin) at 10 uM by Ambit Kinomescan binding assay relative to control; values are per cent of control
# [6] = target: Mitogen-activated protein kinase 11 (Homo sapiens) (UniProt Q15759); assay: Inhibition of p38beta (unknown origin) at 10 uM by Ambit Kinomescan binding assay relative to control; values are per cent of control
# [7] = target: RAF proto-oncogene serine/threonine-protein kinase (Homo sapiens, UniProt P04049); assay: Inhibition of RAF1 Lys2 labeling site in human Huh-7 cell lysate at 1 uM by KiNativ Profiling analysis relative to control; type: subcellular
# [8] = target: Casein kinase I isoform epsilon (Homo sapiens) (UniProt P49674); assay: Inhibition of CK1epsilon Lys2 labeling site in human Huh-7 cell lysate at 1 uM by KiNativ Profiling analysis relative to control; type: subcellular
# [9] = target: T2, Interleukin-1 receptor-associated kinase 4 (Homo sapiens) (UniProt Q9NWZ3); assay: Inhibition of IRAK4 Lys2 labeling site in human Huh-7 cell lysate at 1 uM by KiNativ Profiling analysis relative to control; type: subcellular
# T2 sequence (whole entry): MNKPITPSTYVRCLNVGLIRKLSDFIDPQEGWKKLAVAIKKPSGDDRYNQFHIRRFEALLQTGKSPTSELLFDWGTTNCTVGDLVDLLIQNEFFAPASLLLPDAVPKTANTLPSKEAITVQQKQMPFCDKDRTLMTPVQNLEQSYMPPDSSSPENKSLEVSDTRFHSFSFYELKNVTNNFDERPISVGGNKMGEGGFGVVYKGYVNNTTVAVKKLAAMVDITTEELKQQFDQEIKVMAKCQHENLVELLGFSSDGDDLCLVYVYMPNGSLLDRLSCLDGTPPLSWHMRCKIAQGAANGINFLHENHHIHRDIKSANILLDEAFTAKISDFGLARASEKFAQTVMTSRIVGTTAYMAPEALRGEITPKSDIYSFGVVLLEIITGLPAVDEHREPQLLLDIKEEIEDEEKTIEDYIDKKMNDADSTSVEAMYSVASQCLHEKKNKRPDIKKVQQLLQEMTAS
# [10] = target: Cyclin-dependent kinase 5 (Homo sapiens) (UniProt Q00535); assay: Inhibition of CDK5 Lys2 labeling site harbouring NVLHRDLKPQNLLINR in human Huh-7 cells at 1 uM by KiNativ Profiling analysis relative to control; type: cell-based
# [11] = target: T3, EKC/KEOPS complex subunit TP53RK (Homo sapiens) (UniProt Q96S44); assay: Inhibition of PRPK ATP Loop labeling site in human Huh-7 cells at 1 uM by KiNativ Profiling analysis relative to control; type: cell-based
# T3 sequence (whole entry): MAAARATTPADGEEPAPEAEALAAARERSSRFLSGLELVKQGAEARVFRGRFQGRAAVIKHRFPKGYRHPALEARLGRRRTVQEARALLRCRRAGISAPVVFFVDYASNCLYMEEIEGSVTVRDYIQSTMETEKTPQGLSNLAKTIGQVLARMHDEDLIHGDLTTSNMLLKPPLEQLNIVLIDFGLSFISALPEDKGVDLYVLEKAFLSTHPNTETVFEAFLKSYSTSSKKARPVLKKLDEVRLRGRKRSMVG
# [12] = target: Tyrosine-protein kinase receptor Tie-1 (Homo sapiens) (UniProt P35590); assay: Inhibition of TIE1 (unknown origin) at 1 uM by Ambit Kinomescan binding assay relative to control
# [13] = target: Wee1-like protein kinase (Homo sapiens) (UniProt P30291); assay: Inhibition of WEE1 (unknown origin) at 1 uM by Ambit Kinomescan binding assay relative to control
# [14] = target: Cyclin-dependent kinase 2 (Homo sapiens) (UniProt P24941); assay: Inhibition of CDK2 Lys2 labeling site in human A-375 cells at 5 uM by KiNativ Profiling analysis relative to control; type: cell-based
# [15] = target: Serine/threonine-protein kinase 38 (Homo sapiens) (UniProt Q15208); assay: Inhibition of NDR1 ACT labeling site in human A-375 cells at 5 uM by KiNativ Profiling analysis relative to control; type: cell-based
# [16] = target: 5'-AMP-activated protein kinase catalytic subunit alpha-2 (Homo sapiens) (UniProt P54646); assay: Inhibition of AMPKa2 Lys1 labeling site in human A-375 cells at 0.5 uM by KiNativ Profiling analysis relative to control; type: cell-based
# Outline: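 Live A375 melanoma cells were treated with compound at 5 or 0.5 μM, then lysed. The lysates were labeled with a lysine-reactive ATP or ADP-biotin probe. Kinase protection from probe labeling was measured by KiNativ.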
# [17] = target: Receptor-type tyrosine-protein kinase FLT3 (Homo sapiens) (UniProt P36888); assay: Inhibition of FLT3 (unknown origin) at 1 uM by Ambit Kinomescan binding assay relative to control; values are per cent of control
# [18] = target: Serine/threonine-protein kinase 38-like (Homo sapiens) (UniProt Q9Y2H1); assay: Inhibition of NDR2 (unknown origin) at 1 uM by Ambit Kinomescan binding assay relative to control; values are per cent of control
# [19] = target: MAP kinase-interacting serine/threonine-protein kinase 2 (Homo sapiens) (UniProt Q9HBH9); assay: Inhibition of MKNK2 (unknown origin) at 1 uM by Ambit Kinomescan binding assay relative to control; values are per cent of control
# Peripheral plasma membrane protein CASK (Homo sapiens), sequence (O14936 whole entry, looked up): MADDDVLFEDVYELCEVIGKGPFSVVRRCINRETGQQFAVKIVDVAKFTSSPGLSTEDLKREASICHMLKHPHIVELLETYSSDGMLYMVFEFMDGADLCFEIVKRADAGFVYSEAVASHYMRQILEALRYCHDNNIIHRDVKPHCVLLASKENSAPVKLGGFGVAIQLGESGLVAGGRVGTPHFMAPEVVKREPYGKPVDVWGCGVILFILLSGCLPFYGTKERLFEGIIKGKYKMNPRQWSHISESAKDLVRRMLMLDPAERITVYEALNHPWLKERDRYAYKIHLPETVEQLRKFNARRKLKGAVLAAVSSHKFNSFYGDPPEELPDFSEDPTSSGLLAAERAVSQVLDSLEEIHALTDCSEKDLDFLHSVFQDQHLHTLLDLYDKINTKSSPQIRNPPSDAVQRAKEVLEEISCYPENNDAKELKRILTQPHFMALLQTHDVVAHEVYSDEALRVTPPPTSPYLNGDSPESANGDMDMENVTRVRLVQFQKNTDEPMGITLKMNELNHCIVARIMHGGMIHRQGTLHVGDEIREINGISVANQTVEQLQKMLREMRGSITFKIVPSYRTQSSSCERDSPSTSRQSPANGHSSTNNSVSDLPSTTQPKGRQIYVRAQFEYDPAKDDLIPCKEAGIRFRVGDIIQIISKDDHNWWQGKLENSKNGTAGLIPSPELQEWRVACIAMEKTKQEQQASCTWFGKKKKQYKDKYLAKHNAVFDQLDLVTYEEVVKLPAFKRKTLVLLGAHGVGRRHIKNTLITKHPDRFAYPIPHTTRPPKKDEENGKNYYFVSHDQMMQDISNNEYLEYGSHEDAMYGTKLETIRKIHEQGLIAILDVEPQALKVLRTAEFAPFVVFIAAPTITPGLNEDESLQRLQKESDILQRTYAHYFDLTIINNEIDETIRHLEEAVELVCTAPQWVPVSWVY
# Wee1-like protein kinase (Homo sapiens), sequence (P30291 whole entry, looked up): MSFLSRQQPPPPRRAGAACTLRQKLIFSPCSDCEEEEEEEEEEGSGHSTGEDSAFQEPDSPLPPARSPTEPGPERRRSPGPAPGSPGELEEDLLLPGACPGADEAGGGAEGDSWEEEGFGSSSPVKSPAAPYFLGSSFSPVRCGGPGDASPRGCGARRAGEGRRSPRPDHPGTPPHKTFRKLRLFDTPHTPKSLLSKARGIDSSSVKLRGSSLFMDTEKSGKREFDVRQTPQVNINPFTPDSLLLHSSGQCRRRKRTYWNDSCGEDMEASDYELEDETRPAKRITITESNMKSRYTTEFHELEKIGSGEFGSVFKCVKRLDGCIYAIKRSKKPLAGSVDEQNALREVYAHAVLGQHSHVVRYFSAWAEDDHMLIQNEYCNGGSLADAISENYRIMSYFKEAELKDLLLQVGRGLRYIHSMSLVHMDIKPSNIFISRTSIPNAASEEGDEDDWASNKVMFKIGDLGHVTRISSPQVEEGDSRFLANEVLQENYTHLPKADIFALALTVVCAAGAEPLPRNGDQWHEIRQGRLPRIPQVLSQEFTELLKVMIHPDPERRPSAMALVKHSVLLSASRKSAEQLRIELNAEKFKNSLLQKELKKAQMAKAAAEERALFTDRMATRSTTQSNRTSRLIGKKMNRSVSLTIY
# Casein kinase I isoform epsilon (Homo sapiens), sequence (P49674 whole entry, looked up, canonical isoform): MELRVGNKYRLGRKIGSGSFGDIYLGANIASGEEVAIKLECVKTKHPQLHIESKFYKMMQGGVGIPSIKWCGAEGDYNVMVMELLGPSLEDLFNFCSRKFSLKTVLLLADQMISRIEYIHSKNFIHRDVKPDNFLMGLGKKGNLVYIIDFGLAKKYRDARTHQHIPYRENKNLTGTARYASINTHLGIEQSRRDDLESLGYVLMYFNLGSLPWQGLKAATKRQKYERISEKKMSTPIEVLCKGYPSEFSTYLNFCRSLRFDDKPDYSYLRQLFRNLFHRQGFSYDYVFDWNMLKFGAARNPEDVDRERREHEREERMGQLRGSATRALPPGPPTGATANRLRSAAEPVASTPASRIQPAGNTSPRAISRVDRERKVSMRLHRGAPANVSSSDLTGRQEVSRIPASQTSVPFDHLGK
# Tyrosine-protein kinase receptor Tie-1 (Homo sapiens), sequence (P35590 whole entry): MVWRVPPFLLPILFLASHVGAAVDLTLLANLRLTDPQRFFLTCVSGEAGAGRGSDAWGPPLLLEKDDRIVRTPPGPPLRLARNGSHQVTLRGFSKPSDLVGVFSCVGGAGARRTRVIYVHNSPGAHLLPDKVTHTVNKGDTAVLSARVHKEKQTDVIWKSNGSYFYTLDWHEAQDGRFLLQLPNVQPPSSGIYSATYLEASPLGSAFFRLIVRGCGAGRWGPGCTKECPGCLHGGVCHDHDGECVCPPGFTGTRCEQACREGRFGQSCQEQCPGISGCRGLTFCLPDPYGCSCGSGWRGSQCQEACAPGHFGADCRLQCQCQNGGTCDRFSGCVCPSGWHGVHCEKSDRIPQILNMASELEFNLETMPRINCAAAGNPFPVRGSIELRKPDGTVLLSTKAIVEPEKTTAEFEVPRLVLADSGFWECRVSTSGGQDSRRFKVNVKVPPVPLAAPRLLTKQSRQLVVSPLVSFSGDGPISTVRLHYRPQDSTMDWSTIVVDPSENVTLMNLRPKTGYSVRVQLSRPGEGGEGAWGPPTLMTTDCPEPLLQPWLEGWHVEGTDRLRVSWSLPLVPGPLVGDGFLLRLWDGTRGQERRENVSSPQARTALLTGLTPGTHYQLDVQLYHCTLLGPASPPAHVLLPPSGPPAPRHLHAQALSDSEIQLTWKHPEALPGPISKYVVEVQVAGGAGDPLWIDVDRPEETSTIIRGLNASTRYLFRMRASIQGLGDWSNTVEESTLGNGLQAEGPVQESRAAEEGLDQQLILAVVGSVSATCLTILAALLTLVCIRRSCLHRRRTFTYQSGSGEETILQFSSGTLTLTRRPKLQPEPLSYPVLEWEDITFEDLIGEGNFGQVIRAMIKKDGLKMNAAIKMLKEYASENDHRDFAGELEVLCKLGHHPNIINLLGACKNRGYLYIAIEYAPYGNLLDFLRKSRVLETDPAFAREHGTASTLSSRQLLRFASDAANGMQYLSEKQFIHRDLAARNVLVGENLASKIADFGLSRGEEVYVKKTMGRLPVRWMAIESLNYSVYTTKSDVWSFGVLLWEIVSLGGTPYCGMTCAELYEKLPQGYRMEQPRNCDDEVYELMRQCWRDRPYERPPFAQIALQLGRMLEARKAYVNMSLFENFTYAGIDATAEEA
# Mitogen-activated protein kinase 11 (Homo sapiens), sequence (Q15759 whole entry): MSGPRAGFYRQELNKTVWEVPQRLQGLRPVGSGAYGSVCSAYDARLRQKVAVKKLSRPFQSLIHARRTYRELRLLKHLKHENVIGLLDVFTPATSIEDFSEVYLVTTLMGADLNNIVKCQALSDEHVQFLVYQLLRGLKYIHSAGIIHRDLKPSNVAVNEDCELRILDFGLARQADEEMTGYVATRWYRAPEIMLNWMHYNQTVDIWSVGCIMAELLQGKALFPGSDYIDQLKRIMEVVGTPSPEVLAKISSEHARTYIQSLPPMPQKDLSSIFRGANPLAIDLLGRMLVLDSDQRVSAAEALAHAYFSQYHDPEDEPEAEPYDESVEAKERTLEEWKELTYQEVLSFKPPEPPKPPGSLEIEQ
# Cyclin-dependent kinase 5 (Homo sapiens), sequence (Q00535 whole entry, looked up): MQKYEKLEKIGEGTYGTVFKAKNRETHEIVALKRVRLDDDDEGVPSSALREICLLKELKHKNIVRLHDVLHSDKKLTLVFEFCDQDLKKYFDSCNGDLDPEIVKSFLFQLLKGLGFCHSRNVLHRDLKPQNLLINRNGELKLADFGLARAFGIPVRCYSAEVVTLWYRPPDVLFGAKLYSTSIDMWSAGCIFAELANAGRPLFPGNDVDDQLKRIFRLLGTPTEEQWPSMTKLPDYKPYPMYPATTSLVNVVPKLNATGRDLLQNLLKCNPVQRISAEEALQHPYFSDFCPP
# Receptor-type tyrosine-protein kinase FLT3 (Homo sapiens), sequence (P36888 whole entry): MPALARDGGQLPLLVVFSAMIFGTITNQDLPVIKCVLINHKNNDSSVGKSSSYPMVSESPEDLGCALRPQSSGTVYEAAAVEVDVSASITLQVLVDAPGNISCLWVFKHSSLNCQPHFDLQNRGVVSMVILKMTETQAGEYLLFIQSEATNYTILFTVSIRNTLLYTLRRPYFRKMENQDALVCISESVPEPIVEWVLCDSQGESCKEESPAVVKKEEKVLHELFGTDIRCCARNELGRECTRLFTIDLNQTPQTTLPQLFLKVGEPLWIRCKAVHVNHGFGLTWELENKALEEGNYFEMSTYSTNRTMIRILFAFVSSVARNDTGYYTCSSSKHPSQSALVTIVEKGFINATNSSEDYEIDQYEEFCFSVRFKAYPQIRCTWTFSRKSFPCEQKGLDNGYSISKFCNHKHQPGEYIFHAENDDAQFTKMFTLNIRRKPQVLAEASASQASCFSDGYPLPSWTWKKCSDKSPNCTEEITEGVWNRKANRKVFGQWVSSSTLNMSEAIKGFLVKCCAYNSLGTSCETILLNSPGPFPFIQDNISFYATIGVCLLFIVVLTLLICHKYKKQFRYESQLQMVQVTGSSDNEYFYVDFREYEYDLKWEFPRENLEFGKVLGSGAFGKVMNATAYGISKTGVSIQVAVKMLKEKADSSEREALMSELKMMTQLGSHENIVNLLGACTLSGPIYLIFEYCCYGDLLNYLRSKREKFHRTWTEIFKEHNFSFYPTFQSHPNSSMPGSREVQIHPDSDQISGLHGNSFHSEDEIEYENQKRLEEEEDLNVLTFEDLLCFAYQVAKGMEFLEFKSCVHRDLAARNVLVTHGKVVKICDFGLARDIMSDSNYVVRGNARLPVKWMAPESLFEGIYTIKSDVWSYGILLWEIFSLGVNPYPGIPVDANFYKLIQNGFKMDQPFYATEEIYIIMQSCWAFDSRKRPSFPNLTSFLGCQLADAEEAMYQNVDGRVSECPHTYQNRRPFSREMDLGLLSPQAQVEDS
smiles,measurement,setting,value
CCN1CCN(Cc2ccc(NC(=O)c3ccc(C)c(Oc4ccnc5[nH]ccc45)c3)cc2C(F)(F)F)CC1,inhibition,[1],inactive
same,inhibition,[2],inactive
same,inhibition,[3],-8.5%
same,inhibition,[4],5.8%
same,residual activity,[5],0%
same,percent of control,[6],0%
CNc1cc(Oc2cc(C(=O)Nc3cc(N4CCN(C)CC4)cc(C(F)(F)F)c3)ccc2C)ncn1,inhibition,[7],23.2%
same,inhibition,[8],0.6%
same,inhibition,[9],8.4%
same,inhibition,[10],1.1%
same,inhibition,[11],22.9%
CCN1CCN(Cc2ccc(NC(=O)c3ccc(C)c(/C=C/c4cnc5[nH]ccc5c4OC)c3)cc2C(F)(F)F)CC1,inhibition,[12],0.95%
same,inhibition,[13],100%
same,inhibition,[14],3.4%
same,inhibition,[15],-2.6%
same,inhibition,[16],20.3%
same,residual activity,[17],0.15%
same,residual activity,[18],79%
same,residual activity,[19],48%
